Screening results from PubChem.
CHT inh – inhibits the human high affinity choline transporter; CHT-expressing cells, membrane potential dye, choline response; hits give low values; B-score at 10 µM; 310,000 compounds, 0.86% hits; Q9GZV3; AID 488975;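 active = B-score over 3 SD under the library average, and starting fluorescence ratio not unusually high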;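 also: choline stimulus applied at its EC90 after an EC20 pre-addition; B-score computed on integrated fluorescence ratio after choline addition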
Target sequence (Q9GZV3 whole entry, looked up): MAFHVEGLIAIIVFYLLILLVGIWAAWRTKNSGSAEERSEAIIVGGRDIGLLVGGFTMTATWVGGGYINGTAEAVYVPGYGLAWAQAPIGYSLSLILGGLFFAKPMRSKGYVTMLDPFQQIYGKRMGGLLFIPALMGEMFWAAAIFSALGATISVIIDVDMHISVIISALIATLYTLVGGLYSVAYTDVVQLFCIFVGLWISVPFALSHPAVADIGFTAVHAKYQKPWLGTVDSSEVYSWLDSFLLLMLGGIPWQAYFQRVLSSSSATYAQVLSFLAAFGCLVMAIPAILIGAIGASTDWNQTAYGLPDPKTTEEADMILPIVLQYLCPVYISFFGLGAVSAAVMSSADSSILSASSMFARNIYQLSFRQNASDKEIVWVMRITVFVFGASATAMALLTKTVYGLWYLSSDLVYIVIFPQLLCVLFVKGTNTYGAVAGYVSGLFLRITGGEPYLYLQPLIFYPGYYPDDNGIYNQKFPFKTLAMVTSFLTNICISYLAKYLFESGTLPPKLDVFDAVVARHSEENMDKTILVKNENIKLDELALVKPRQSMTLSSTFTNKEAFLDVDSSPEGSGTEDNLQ
Cl transport mod – modulators of human KCC2 chloride dependent transport; B-score of Tl+ flux slope (higher = more flux/activation; lower = inhibition) at 10 µM; 190,000 compounds, 2.2% hits; Q9H2X9; KCC2 cells, thallium flux FluoZin-2 fluorescence;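 active = thallium flux slope and its plate-corrected score both differing from the plate sample mean at a set confidence after two filtering rounds, in either direction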;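 also: slope of fluorescence scaled to starting intensity during 10 to 20 s after thallium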
Rad51 HR inh – blocks human Rad51 in homologous recombination; hRad51 DNA strand exchange, fluorescence dequenching; inhibition, % at 10 µM; 200,000 compounds, 0.085% hits;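 active = inhibition above 40% at the single screening dose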;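 also: 0% = DMSO control wells and 100% = blanks with heterologous ssDNA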
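Test system: preformed human Rad51 ssDNA filaments. Compound dosing: single dose, 10 µM final compound. Incubation: filaments 15 min 37 °C, then compound 30 min. Technique: FRET fluorescence dequenching, excitation 485 nm, emission 520 nm. Read-out basis: percent inhibition from fluorescence, normalised to plate control and blank means. Benchmarks: plate controls and plate blanks.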
CHT PAM – allosteric activators of human choline transporter CHT. Q9GZV3. CHT-expressing cells, membrane potential dye, choline EC20; hits give high values; LV-AA mutant CHT in HEK293 cells. B-score at 10 µM. 310,000 compounds, 0.49% hits. AID 488977;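 active = initial fluorescence not abnormally high and integrated response B-score, plate-corrected, over 3 SD above library mean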
CHT act confirm – human CHT activation, confirmatory screen | 2,500 compounds, 91% hits | activation, % at 10 µM | AID 504833 | CHT-expressing cells, membrane potential dye fluorescence (FDSS); % of choline EC20–EC90 response window; HEK293 expressing CHT LV-AA mutant; choline added at its EC20 | shares compounds with CHT PAM;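 active = primary screen active, with duplicate mean activation above negative control mean plus 3 SD, cut at about 11% in these data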
HEK293 MP dye – activity in parental HEK293 cells lacking CHT; AID 623908; shares compounds with CHT PAM; membrane potential dye fluorescence (FDSS); measured after EC20 choline addition; ratio readout change at 10 µM, hits read low; 2,500 compounds, 62% hits;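 active = duplicate-averaged ratio beyond 3 SD from buffer wells, up or down, though filed actives are nearly all decreases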
Active calls of the source: *; i = inactive; nt = not tested or not shown. Sampled rows, rich in hits. Any-hit rate of the full collection: about 2.6%.

SMILES	CHT inh	Cl transport mod	Rad51 HR inh	CHT PAM	CHT act confirm	HEK293 MP dye
CN1CCN(c2nc(C#N)cc(-c3ccccc3)n2)CC1	i	nt	6.6	i	23.0*	-22.5*
CC(CCc1ccccc1)NC(=O)CC(C)c1ccccc1 (stereo unspecified)	i	nt	nt	i	nt	nt
CC(C)C(=O)Nc1ccccc1C(=O)OCC(=O)c1ccc2c(c1)OCCO2	i	-0.905	-7.8	i	nt	nt
Cc1nnc(C)c2c(C)n(Cc3ccc4c(c3)OCO4)c(C)c12	i	-1.52	3.5	8.06*	54.3*	-44.7*
CCN=C1S/C(=C\c2ccc(N3CCOCC3)cc2C)C(=O)N1CC	i	0.889	-6.9	i	nt	nt
CCC(=O)N1CCN(c2cc(N3CCN(C)CC3)c(F)cc2[N+](=O)[O-])CC1	i	-0.173	4.0	7.97*	56.7*	-58.4*
O=C(NCCCCc1ccccc1)c1cc([N+](=O)[O-])cc([N+](=O)[O-])c1	i	nt	nt	i	48.5*	-24.1*
COCCNc1ccnc2c(Cl)cccc12	i	1.16	nt	6.3*	56.6*	-61.3*
COCCNC(=O)c1c(N)n(/N=C/c2cccs2)c2nc3ccccc3nc12	i	nt	-2.8	i	28.0*	i
CCCC1=NCCn2cccc21	i	0.655	5.4	i	nt	nt
Cc1ccccc1/C=N/n1c(-c2ccccn2)n[nH]c1=S	i	0.379	5.8	i	nt	nt
C/C(=N\NC(=O)c1ccoc1C)c1ccc(Cl)s1	i	nt	nt	i	nt	nt
CCOC(=O)c1c(C)nc2c(c1-c1ccccc1)C(=O)CCC2	i	nt	0.8	i	nt	nt
CCSC(C)CC1CC(=O)CC(=O)C1 (stereo unspecified)	i	0.0291	-9.4	i	nt	nt
C/C(=N\N1CCN(C)CC1)c1ccc(OC(F)F)cc1	i	0.264	1.4	i	nt	nt
c1ccc(-c2nnc(-c3ccccn3)nc2NC2CCCCC2)cc1	i	-1.32	-0.5	i	-4.3	i
COCCCNc1cc(C)nc2ccccc12	i	1.96	-0.3	i	56.5*	-68.1*
CCOC(=O)C1=C(C)S/C(=C\N(C)C)C1=O	i	-0.0458	16.0	11.1*	61.2*	-54.3*
O=c1c2ccccc2nc(SCCN2CCCCC2)n1CCc1ccccc1	i	3.1	-2.5	7.85*	4.2	-26.7*
CCOP(=O)(OCC)C(NC(=O)Nc1ccccc1)c1ccccc1 (stereo unspecified)	i	1.58	-6.9	i	nt	nt
COc1ccc(Cl)cc1C(Nc1cccnc1)c1ccc2cccnc2c1O (stereo unspecified)	i	2.05	16.8	i	18.8*	i
C/C(=C\c1ccccc1)C(=O)NCCCn1ccnc1	i	0.453	-2.5	i	nt	nt
CC(C)(C)c1ccc(NC(=O)N2CCCN(c3c(Cl)cncc3Cl)CC2)cc1	i	0.00144	-8.5	i	11.7*	i
Cc1cc(N2CCN(C)CC2)nc2ccc(NC(=S)NC3CC3)cc12	i	-1.1	4.0	i	nt	nt
Cn1c(CNC(=O)CNC(=O)Cc2ccc(Cl)cc2)cc(=O)n(C)c1=O	i	nt	nt	i	nt	nt
SMILES	CHT inh	Cl transport mod	Rad51 HR inh	CHT PAM	CHT act confirm	HEK293 MP dye
COc1ccc(Oc2cnn(-c3ccccc3)c(=O)c2Br)cc1	i	-0.95	-2.1	i	nt	nt
COC(=O)c1ccc(NC(=O)COC(=O)c2cccc3c(=O)c(C)c(-c4ccccc4)oc23)cc1	i	-2.07	-7.1	i	nt	nt
c1ccc(Nc2nc(-c3ccccc3)ns2)cc1	i	nt	nt	i	nt	nt
COC(=O)c1cc(C(=O)N2CCN(c3ccccc3OC)CC2)cc([N+](=O)[O-])c1	i	-0.0459	-7.0	6.77*	13.0*	i
Cc1ccccc1/C=C/C1=NCCN1	i	nt	nt	7.25*	39.8*	-38.1*
CCOC(=O)N1CCN(c2cc(N3CCOCC3)c(F)cc2[N+](=O)[O-])CC1	i	-0.233	20.1	i	nt	nt
COc1cc(NS(C)(=O)=O)ccc1Nc1c2ccccc2nc2ccccc12	i	nt	nt	8.29*	13.3*	-54*
COc1ccc(OC)c(NC(=O)COC(=O)/C=C/c2ccc(Cl)cc2)c1	i	0.679	nt	i	nt	nt
CCOC(=O)c1ccc(NC(=O)Nc2ccon2)cc1	i	-0.11	nt	i	29.7*	i
OCCN(CCCn1c(-c2ccncc2)nc2ccccc21)c1nc(CN2CCCCC2)cs1	i	nt	nt	i	59.6*	-43.9*
COc1ccccc1NC(=O)CCSc1nc(C)cc(C)n1	i	-0.491	-0.7	i	nt	nt
O=C(c1cc2cccc([N+](=O)[O-])c2oc1=O)N1CCOCC1	i	0.193	-5.4	i	nt	nt
Cc1cccc(NC(=O)N2CCc3ccccc3C2)c1C	i	nt	nt	i	nt	nt
CC(=O)c1ccc(-n2cc(-c3ccc(C(C)(C)C)cc3)[n+]3c2SCCC3)cc1	i	-0.713	5.7	7.01*	24.5*	-44.6*
COc1ccc(Cl)cc1C(=O)N1CCC2(CC1)CC(=O)c1ccccc1O2	i	nt	nt	9.62*	4.2	i
COc1ccc(OC)c(C2C(C(=O)c3cc4ccccc4o3)=C(O)C(=O)N2c2cc(C)on2)c1 (stereo unspecified)	i	-0.964	6.3	i	10.6*	i
CCC1CCCCN1CCCNC(=O)C1CCN(Cc2nc(-c3ccc(Cl)cc3)oc2C)CC1 (stereo unspecified)	i	nt	nt	i	36.1*	-29.6*
Nc1ccc(N2CCCCC2)cc1N1CCCCC1	i	0.27	nt	7.88*	49.1*	-31.9*
COc1ccc(-c2cn3c(n2)CCC3)cc1	i	0.485	-2.5	7.43*	51.4*	-47.4*
COc1ccc(CCN=C(N)NS(=O)(=O)c2ccc(C)c(C)c2)cc1	i	-0.978	2.2	i	nt	nt
COCCN(C(=O)COC(=O)c1cc(C)oc1C)c1c(N)n(Cc2ccccc2)c(=O)[nH]c1=O	i	nt	nt	i	nt	nt
COc1ccccc1CN=Cc1[nH]c2ccc(Br)c(Cl)c2c1O	i	-0.596	-136.8	i	nt	nt
O=C(NNC(=O)c1cnccc1C(F)(F)F)c1cccc(Cl)c1	i	0.00541	-2.0	i	nt	nt
Cc1ccc(N(CC(=O)N/N=C/c2cc(C)n(-c3ccccc3)c2C)S(C)(=O)=O)c(C)c1	i	0.527	1.1	i	24.0*	i
CN1CCN(c2nc3c(c(=O)[nH]c(=O)n3C)n2CCSc2nnnn2-c2ccccc2)CC1	i	-0.00158	16.1	8.19*	58.7*	-67.8*
COc1ccc(C2(C(=O)Nc3ccc(C)cc3)CCOCC2)cc1	i	-1.28	nt	i	nt	nt
O=C(CSc1ccc(-c2nc3ccccc3[nH]2)cn1)Nc1ccc2c(c1)OCCO2	i	nt	5.3	i	nt	nt
